Here are results for 25 compounds from PubChem BioAssay AID624399 (The Scripps Research Institute Molecular Screening Center, 2012).

SMILES strings stand for the structures. Activity calls are given as the source filed them.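 How the source made its calls: active means increase in reporter activity of 20% or more; inactive means increase below 20%, or a negative response.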

The subject of the experiment is BG1Luc4E2 cells, ERE-luciferase luminescence, 24 h. In words: activators of ER-driven luciferase reporter, late-stage follow-up, counter-screen for AHR activator project, BG1Luc4E2 ovarian carcinoma cells, luminescence (AID 624399). The conditions noted are these: at 10 µM; hits give high values. The method in brief:
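Repeats: triplicate wells per compound; assay system: BG1Luc4E2 cells, firefly luciferase reporter under two synthetic EREs; measured by: firefly luciferase luminescence measured after cell lysis; control set: 17β-estradiol at 1 nM as positive control; schedule: 24 h compound exposure at 37 °C after 5-day depletion; read-out: maximum % reporter activation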
On the technique in general: Reporter assays use an easily measured gene product as a stand-in for the process of interest.
In the case of `CN(Cc1cc(-c2cccs2)n[nH]1)Cc1coc2ccccc2c1=O`, the activation is -2.6% (inactive).

Consider `COc1ccc(Nc2cc(Cl)nc(N)n2)cc1`, for which the activation is 2.2% (inactive).

Take `Nc1nc(Cl)cc(Nc2ccc(Oc3ccccc3)cc2)n1`: the activation is 3.3% (inactive).

Take `Cc1ccc(NC(=O)c2ccc(C(=O)Nc3ccc(C)cc3C)nc2)c(C)c1`: the activation was -1.6% (inactive).

Turning to `CCOC(=O)c1c(C)nn(-c2cc(Cl)ccc2Cl)c1C`, the activation is -3.3% (inactive).

For the compound `COc1ccc(NC(=O)c2ccc(C(=O)Nc3ccc(OC)cc3OC)nc2)c(OC)c1`, the activation is -0.5% (inactive).

For `COc1ccc(-c2cc(-c3ccc(C)cc3O)[nH]n2)cc1`, the activation is -7.2% (inactive).

Take `COc1ccc(Nc2cc(Cl)nc(N)n2)cc1OC`: the activation is 13.6% (inactive).

Consider `Cc1ccc(-c2cc(-c3cccc(F)c3)n[nH]2)c(O)c1`, for which the activation is 3.8% (inactive).

Regarding `O=C(CSc1nc2ccccc2s1)Nc1ccc(Cl)cn1`, the activation was -2% (inactive).

Consider `COc1ccc(Cl)cc1NC(=O)c1ccc(C(=O)Nc2cc(Cl)ccc2OC)nc1`, for which the activation was -3.6% (inactive).

For `CCOc1ccccc1NC(=O)c1ccc(C(=O)Nc2ccccc2OCC)nc1`, the activation was -2.8% (inactive).

On to `O=C(CSc1nc2ccccc2s1)Nc1ccccn1`, for which the activation is -1% (inactive).

Turning to `Cc1cccc(NC(=O)c2cc(-c3ccc(C)cc3O)n[nH]2)c1`, the activation is 1.8% (inactive).

Turning to `Nc1nc(Cl)cc(Nc2ccccc2F)n1`, the activation was -0.9% (inactive).

In the case of `Cc1cccc(C)c1NC(=O)c1ccc(C(=O)Nc2c(C)cccc2C)nc1`, the activation was -5.1% (inactive).

In the case of `O=C(CSc1nc(-c2ccc(F)cc2)cs1)Nc1ccccn1`, the activation was 1% (inactive).

Regarding `Cc1csc(SCC(=O)Nc2ccccn2)n1`, the activation is -2.6% (inactive).

As to `Cc1cc(Nc2ccc(F)cc2)nc(N)n1`, the activation was -2.7% (inactive).

With `Cc1ccnc(NC(=O)CSc2nc3ccccc3s2)c1`, the activation is -3.7% (inactive).

On to `Cc1ccc(-c2cc(-c3ccc(F)cc3)n[nH]2)c(O)c1`, for which the activation was 5.8% (inactive).

Turning to `Cc1ccc(O)c(-c2cc(-c3ccccc3Cl)[nH]n2)c1`, the activation was 11.6% (inactive).

Turning to `COc1ccc(O)c(-c2cc(-c3cccs3)[nH]n2)c1`, the activation is -3% (inactive).

`Cc1ccc(-c2cc(-c3ccc(Cl)cc3)n[nH]2)c(O)c1`: the activation is 3.2% (inactive).

In the case of `Cc1cc(Br)cc(C)c1Nc1ccnc(Nc2ccc(C#N)cc2)n1`, the activation is -3.5% (inactive).
